A short description of experiment [1]: Cytotoxicity against HGF by MTT assay. The format is cell-based. The settings on record: Homo sapiens. The procedure, abridged: (§1)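 HSC-2 grown in DMEM with 10% heat-inactivated FBS. HGF taken from a healthy person's gingival biopsy, explant-cultured, used at passages 5-7. Cells trypsinized, seeded at 6 × 10³ per well, grown 24 h. Washed with PBS, then compound for 24 h. Washed, 0.2 mg/mL MTT in DMEM/10% FBS for 4 h. Lysed in DMSO, A540 measured.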
For orientation: Tetrazolium assays rely on reduction of a dye to a coloured formazan, in cell work by metabolically active cells.

The next experiment relates to HSC-2. Description: Cytotoxicity against human HSC2 cells by MTT assay. Format: functional, cell-based. The procedure, abridged: as §1
For the next experiment, the system named is HL-60. Description: Cytotoxicity against human HL60 cells after 72 hrs by MTT assay. The format is functional, cell-based. Particulars: HL-60, 72 h. The procedure, abridged:
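HL-60 cells kept in RPMI 1640 with 10% heat-inactivated FBS, penicillin and streptomycin, 5% CO₂, 37 °C. Seeded at 4 × 10⁴ cells/mL, 196 µL per well, pre-incubated 24 h. Sample added in EtOH-H₂O (1:1) to final 0.1-10 µg/mL, solvent-only controls. Exposure 72 h. Triplicate. IC₅₀ = 50% drop in viable cells.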

Converted amounts (≈) assume the structure as drawn.

One may read the IC50 as the concentration at which inhibition is half-maximal. A high value points to lower potency. On to `Oc1ccc(CC[C@@H](O)C[C@H](O)CCc2ccc(O)c(O)c2)cc1`, for which the figures for the IC50 (in experiment [1]; in the experiment on HSC-2; in the experiment on HL-60) were 162 µg/mL (≈ 487 µM), 54 µg/mL (≈ 162 µM) and 2.1 µg/mL (≈ 6.32 µM), respectively.
`COc1cc(CC[C@@H](O)C[C@H](O)CCc2ccc(O)cc2)ccc1O` registered a 50% inhibitory concentration (IC50) in the experiment with HL-60 of more than 10 µg/mL.
Regarding `OC[C@H]1O[C@@H](O[C@H](CCc2ccc(O)c(O)c2)C[C@H](O)CCc2ccc(O)cc2)[C@H](O)[C@@H](O)[C@@H]1O`, the values for the IC50 (in experiment [1]; with HSC-2; with HL-60) were 220 µg/mL (≈ 445 µM), 158 µg/mL (≈ 319 µM) and 6.2 µg/mL (≈ 12.5 µM), respectively.
As to `OC[C@H]1O[C@@H](O[C@H](CCc2ccc(O)cc2)C[C@H](O)CCc2ccc(O)c(O)c2)[C@H](O)[C@@H](O)[C@@H]1O`, the IC50 is more than 250 µg/mL in experiment [1], 155 µg/mL (≈ 313 µM) in the experiment with HSC-2 and 5.5 µg/mL (≈ 11.1 µM) in the experiment on HL-60.
For the molecule `COc1ccc(CC[C@@H](O)C[C@H](O)CCc2ccc(OC)c(OC)c2)cc1`, the IC50 in experiment [1] is 176 µg/mL (≈ 470 µM); in the experiment on HSC-2, 3.9 µg/mL (≈ 10.4 µM); in the experiment with HL-60, 5.5 µg/mL (≈ 14.7 µM).
As to `Oc1ccc(CC[C@@H](O)C[C@H](O)CCc2ccc(O)c(O)c2)cc1O`, the half-maximal inhibitory concentration (IC50) was more than 250 µg/mL in experiment [1], 54 µg/mL (≈ 155 µM) in the experiment with HSC-2 and 1.8 µg/mL (≈ 5.17 µM) with HL-60.
Molecule `COc1cc(CC[C@@H](O)C[C@H](O)CCc2ccc(O)c(O)c2)ccc1O` displayed an IC50 with HL-60 of 4.1 µg/mL (≈ 11.3 µM).
With `COc1ccc(CC[C@@H](O)C[C@H](O)CCc2ccc(OC)cc2)cc1`, the IC50 in experiment [1] was 173 µg/mL (≈ 502 µM); in the experiment with HSC-2, 23 µg/mL (≈ 66.8 µM); in the experiment with HL-60 it was 6.4 µg/mL (≈ 18.6 µM).
Consider `COc1ccc(CC[C@@H](O)C[C@H](O)CCc2ccc(OC)c(OC)c2)cc1OC`, for which the IC50 stood at 174 µg/mL (≈ 430 µM) in experiment [1], 6.6 µg/mL (≈ 16.3 µM) in the experiment with HSC-2 and 4.9 µg/mL (≈ 12.1 µM) in the experiment with HL-60.
For `OC[C@H]1O[C@@H](O[C@H](CCc2ccc(O)c(O)c2)C[C@H](O)CCc2ccc(O)c(O)c2)[C@H](O)[C@@H](O)[C@@H]1O`, the IC50 in experiment [1] turned out to be 189 µg/mL (≈ 370 µM); with HSC-2, 92 µg/mL (≈ 180 µM); with HL-60 it was 3 µg/mL (≈ 5.88 µM).
With `COc1cc(CC[C@@H](O)C[C@H](O)CCc2ccc(O)c(OC)c2)ccc1O`, the IC50 with HL-60 is more than 10 µg/mL.
Consider `COc1cc(CC[C@@H](O)C[C@@H](CCc2ccc(O)c(OC)c2)O[C@@H]2O[C@H](CO)[C@@H](O)[C@H](O)[C@H]2O)ccc1O`, for which the results for the concentration for half-maximal inhibition (IC50) (in experiment [1]; in the experiment on HSC-2; in the experiment on HL-60) were more than 250 µg/mL, 198 µg/mL (≈ 368 µM) and more than 10 µg/mL, respectively.
Take `OC[C@H]1O[C@@H](O[C@H](CCc2ccc(O)cc2)C[C@H](O)CCc2ccc(O)cc2)[C@H](O)[C@@H](O)[C@@H]1O`: the 50% inhibitory concentration (IC50) in experiment [1] was 213 µg/mL (≈ 445 µM); with HSC-2, 157 µg/mL (≈ 328 µM); in the experiment with HL-60, more than 10 µg/mL.
Turning to `COc1cc(CC[C@H](C[C@H](O)CCc2ccc(O)c(O)c2)O[C@@H]2O[C@H](CO)[C@@H](O)[C@H](O)[C@H]2O)ccc1O`, the IC50 was more than 250 µg/mL in experiment [1], 209 µg/mL (≈ 398 µM) with HSC-2 and 4.5 µg/mL (≈ 8.58 µM) in the experiment on HL-60.
Consider `COc1cc(CC[C@H](C[C@H](O)CCc2ccc(O)cc2)O[C@@H]2O[C@H](CO)[C@@H](O)[C@H](O)[C@H]2O)ccc1O`, for which the IC50 was more than 250 µg/mL in experiment [1], 160 µg/mL (≈ 315 µM) with HSC-2 and more than 10 µg/mL in the experiment on HL-60.
Consider `Oc1ccc(CC[C@@H](O)C[C@H](O)CCc2ccc(O)cc2)cc1` [(+)-HANNOKINOL], for which the values for the IC50 (in experiment [1]; in the experiment with HSC-2; in the experiment with HL-60) were 177 µg/mL (≈ 559 µM), 231 µg/mL (≈ 730 µM) and more than 10 µg/mL, respectively.
For the molecule `COc1cc([C@@H]2c3cc4c(cc3[C@@H](O[C@@H]3O[C@@H]5CO[C@@H](C)O[C@H]5[C@H](O)[C@H]3O)[C@H]3COC(=O)[C@H]23)OCO4)cc(OC)c1O` [ETOPOSIDE], the IC50 was more than 200 µg/mL in experiment [1] and 0.2 µg/mL (≈ 0.34 µM) in the experiment with HL-60.

The values above are taken from ChEMBL document CHEMBL1159330, “New diarylheptanoids and diarylheptanoid glucosides from the rhizomes of Tacca chantrieri and their cytotoxic activity” (J Nat Prod, 2002).
